Active and inactive are the calls of the source. No cut-off for these calls is given here. A value given as a limit tells only on which side of the number the result lay.

This note sets out measurements from ChEMBL document CHEMBL3286279, “The synthesis and biological evaluation of new DNA-directed alkylating agents, phenyl N-mustard-4-anilinoquinoline conjugates containing a urea linker” (Eur J Med Chem, 2014).

One test concerns HCT-116. Put plainly: Cytotoxicity against human HCT116 cells after 72 hrs by AlamarBlue assay. Type of test: functional, cell-based. To be noted: HCT-116, 72 h. The method, boiled down: (§1)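 Growth inhibition read by alamarBlue. After reagent addition, plates were held 6 h at 37 °C and absorbance read at 570 and 600 nm. IC50 was derived from dose-response curves over 6 or 7 drug concentrations by the median-effect method. Values are mean and STDEV of three to six independent experiments.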

Test [1] can be described thus: Cytotoxicity against human H1299 cells after 72 hrs by AlamarBlue assay. It counts as functional, cell-based. The note with it: NCI-H1299, 72 h. An outline of the steps: as §1
Background: The colour change of resazurin is a common sign of viable cells or microbes.

Test [2] is described as follows: Cell cycle arrest in human H460 cells assessed as accumulation at G1 phase after 24 hrs using propidium iodide staining by flow cytometry. To be noted: NCI-H460. Type of test: functional, cell-based. The method, boiled down: (§2)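 H460 cells exposed to 0.25, 0.5, 1 or 2 µM for 24 h, then stained with […] propidium iodide in PBS with 0.1 mg/mL RNase A and 1% Triton X-100. DNA content and phase distribution read by flow cytometry. Values are the mean of 3 independent experiments.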
(In flow cytometry, cells or beads pass a laser one at a time.)

The test system of test [3] is CCRF-CEM. Put plainly: Cytotoxicity against human CCRF-CEM cells after 72 hrs by AlamarBlue assay. It counts as functional, cell-based. The method, boiled down:
as §1

For test [4], the system named is CCRF-CEM. Put plainly: Ratio of IC50 for human vinblastine-resistant CCRF-CEM cells to IC50 for human CCRF-CEM cells. It counts as functional. The method, boiled down: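 Ratio of alamarBlue IC50 values, determined in the CCRF-CEM/VBL vinblastine-resistant subline and in the parental CCRF-CEM line.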
Test [5] relates to NCI-H460. Put plainly: Induction of apoptosis in human H460 cells assessed as late apoptotic cells at 2 uM after 24 hrs using Annexin V/propidium iodide staining by flow cytometry (reference value: 7%). It counts as functional.
A short description of test [6]: Cell cycle arrest in human H460 cells assessed as accumulation at sub-G1 phase at 2 uM after 24 hrs using propidium iodide staining by flow cytometry. It counts as functional, cell-based. The note with it: NCI-H460. The method, boiled down:
as §2

The test system of test [7] is NCI-H460. Put plainly: Induction of apoptosis in human H460 cells assessed as early apoptotic cells at 2 uM after 24 hrs using Annexin V/propidium iodide staining by flow cytometry (reference value: 2%). It counts as functional.
Test [8] relates to NCI-H460. Put plainly: Induction of apoptosis in human H460 cells assessed as necrotic cells at 2 uM after 24 hrs using Annexin V/propidium iodide staining by flow cytometry (reference value: 0.6%). It counts as functional.
Test [9] has as its system NCI-H460. As to the kind of experiment: Induction of apoptosis in human H460 cells assessed as necrotic cells at 2 uM after 72 hrs using Annexin V/propidium iodide staining by flow cytometry (reference value: 0.6%). It counts as functional.
Test [10] has as its system NCI-H460. Put plainly: Induction of apoptosis in human H460 cells assessed as early apoptotic cells at 2 uM after 48 hrs using Annexin V/propidium iodide staining by flow cytometry (reference value: 2%). Type of test: functional.
The nature of test [11]: Cytotoxicity against human H460 cells after 72 hrs by AlamarBlue assay. Type of test: functional, cell-based. To be noted: NCI-H460, 72 h. The method, boiled down:
as §1

Test [12] deals with NCI-H460. Put plainly: Induction of apoptosis in human H460 cells assessed as late apoptotic cells at 2 uM after 48 hrs using Annexin V/propidium iodide staining by flow cytometry (reference value: 7%). It counts as functional.
For test [13], the system named is NCI-H460. Put plainly: Induction of apoptosis in human H460 cells assessed as early apoptotic cells at 2 uM after 72 hrs using Annexin V/propidium iodide staining by flow cytometry (reference value: 2%). It counts as functional.
In test [14] the test system is CCRF-CEM. As to the kind of experiment: Cytotoxicity against human vinblastine-resistant CCRF-CEM cells after 72 hrs by AlamarBlue assay. It counts as functional, cell-based. An outline of the steps: as §1
Test [15] in a line: Cell cycle arrest in human H460 cells assessed as accumulation at G2/M phase after 24 hrs using propidium iodide staining by flow cytometry. The note with it: NCI-H460. Type of test: functional, cell-based. The method, boiled down: as §2
The subject of test [16] is NCI-H460. Put plainly: Induction of apoptosis in human H460 cells assessed as necrotic cells at 2 uM after 48 hrs using Annexin V/propidium iodide staining by flow cytometry (reference value: 0.6%). It counts as functional.
The test system of the next test is PC-3. Put plainly: Cytotoxicity against human PC3 cells after 72 hrs by AlamarBlue assay. Type of test: functional, cell-based. To be noted: PC-3, 72 h. The method, boiled down: as §1
The subject of test [17] is NCI-H460. As to the kind of experiment: Induction of apoptosis in human H460 cells assessed as late apoptotic cells at 2 uM after 72 hrs using Annexin V/propidium iodide staining by flow cytometry (reference value: 7%). Type of test: functional.
The nature of test [18]: Induction of DNA cross-linking activity in pEGFP-N1 DNA (unknown origin) at 20 uM after 2 hrs by alkaline agarose gel shift assay. The method, boiled down:
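pEGFP-N1 plasmid DNA incubated with compound at 1, 10 or 20 µM in binding buffer (30 mM NaCl/10 mM sodium phosphate pH 7.4, 10 mM EDTA) for 2 h at 37 °C. DNA then linearized with BamHI for 6 h, ethanol-precipitated and run on alkaline agarose gel. Cross-linked double-stranded DNA was scored against single-stranded DNA. Melphalan (1 and 10 µM) was the positive control.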
On the technique in general: Mobility shift assays separate free from complexed probe on a gel.

`Cc1cc(Nc2cccc(Br)c2)c2cc(NC(=O)Nc3ccc(N(CCCl)CCCl)cc3)ccc2n1`: the IC50 (commonly the midpoint of a concentration-inhibition curve) with HCT-116 turned out to be 490 nM; in [1], 770 nM; in the test on CCRF-CEM [3] it was 460 nM; in [11], 1180 nM; in the test with CCRF-CEM [14], 5190 nM; in the test with PC-3, 1410 nM. The Activity entry is “Dose-dependent effect” in test [2]; 16.7% in the test with NCI-H460 [5]; 3.7% with NCI-H460 [7]; 4.3% with NCI-H460 [8]; 9.8% in the test with NCI-H460 [9]; 1.4% in the test on NCI-H460 [10]. In addition, the Activity in the test on NCI-H460 [12] was 32.6%; in the test on NCI-H460 [13], 3.7%; in test [15], “Dose-dependent effect”; in the test with NCI-H460 [16] it was 21.8%; in the test with NCI-H460 [17] it was 65.5%. The “Ratio IC50” value in the test on CCRF-CEM [4] stood at 11.28. In [6], the outcome was Active.
Take `Cc1cc(Nc2cccc(F)c2)c2cc(NC(=O)Nc3ccc(N(CCCl)CCCl)cc3)ccc2n1`: the IC50 came to 740 nM with HCT-116; 1090 nM in [1]; 700 nM with CCRF-CEM [3]; 860 nM in [11]; 9580 nM in the test with CCRF-CEM [14]; 1490 nM in the test with PC-3. Moreover, the “Ratio IC50” value with CCRF-CEM [4] was determined as 13.68.
Regarding `Cc1cccc(Nc2cc(C)nc3ccc(NC(=O)Nc4ccc(N(CCCl)CCCl)cc4)cc23)c1`, the IC50 in the test on HCT-116 was 490 nM; in test [1], 1050 nM; in the test with CCRF-CEM [3] it was 390 nM; in test [11], 920 nM; with CCRF-CEM [14], 5850 nM; with PC-3, 1290 nM. The “Ratio IC50” value in the test on CCRF-CEM [4] was 15. Also, in [18], the result was Active.
As to `Cc1cc(Nc2ccccc2)c2cc(NC(=O)Nc3ccc(N(CCCl)CCCl)cc3)ccc2n1`, the IC50 was determined as 830 nM in the test on HCT-116; 1730 nM in test [1]; 440 nM in the test with CCRF-CEM [3]; 1370 nM in test [11]; 11500 nM in the test on CCRF-CEM [14]; 1490 nM with PC-3. In the test with CCRF-CEM [4], the “Ratio IC50” value turned out to be 26.15.
On to `CNc1cc(C)nc2ccc(NC(=O)Nc3ccc(N(CCCl)CCCl)cc3)cc12`, for which the 50% inhibitory concentration (IC50) is 1280 nM in the test on HCT-116; 5400 nM in test [1]; 390 nM in the test on CCRF-CEM [3]; 9370 nM in [11]; > 100000 nM in the test on CCRF-CEM [14]; 2510 nM in the test with PC-3. In the test with CCRF-CEM [4], the “Ratio IC50” value is >256.
Consider `Cc1cc(Nc2ccc(F)c(Cl)c2)c2cc(NC(=O)Nc3ccc(N(CCCl)CCCl)cc3)ccc2n1`, for which the IC50 came out at 830 nM in the test with HCT-116; 1070 nM in [1]; 540 nM in the test on CCRF-CEM [3]; 1400 nM in test [11]; 9830 nM with CCRF-CEM [14]; 1780 nM with PC-3. In addition, in the test with CCRF-CEM [4], the “Ratio IC50” value came out at 18.2.
Regarding `Cc1cc(Nc2ccc(Cl)cc2)c2cc(NC(=O)Nc3ccc(N(CCCl)CCCl)cc3)ccc2n1`, the IC50 came to 770 nM in the test with HCT-116; 1310 nM in test [1]; 730 nM in the test on CCRF-CEM [3]; 840 nM in test [11]; 8180 nM with CCRF-CEM [14]; 1360 nM in the test with PC-3. The “Ratio IC50” value in the test with CCRF-CEM [4] was 11.21.
On to `COc1cccc(Nc2cc(C)nc3ccc(NC(=O)Nc4ccc(N(CCCl)CCCl)cc4)cc23)c1`, for which the IC50 came to 620 nM with HCT-116; 1320 nM in test [1]; 280 nM in the test with CCRF-CEM [3]; 1830 nM in test [11]; 4220 nM in the test with CCRF-CEM [14]; 2380 nM with PC-3. Besides, in the test with CCRF-CEM [4], the “Ratio IC50” value worked out at 15.07. Further, the result in test [18] was Active.
Regarding `O=C(Nc1ccc(N(CCCl)CCCl)cc1)Nc1ccc2nc(-c3ccccc3)cc(Nc3cccc(Cl)c3)c2c1`, the IC50 in the test with HCT-116 was 3690 nM; in test [1], 2350 nM; in the test on CCRF-CEM [3], 2070 nM; in test [11] it was 2260 nM; in the test with CCRF-CEM [14] it was 4550 nM; with PC-3, 2130 nM. In addition, in the test with CCRF-CEM [4], the “Ratio IC50” value is 2.19.
